GSIS activator = GLuc luminescence reporter in INS-1E cells, primary screen for activators of glucose-dependent secretion of insulin | INS-1E GLuc reporter insulin secretion, 2-3 h | actives 0.61% (n = 370,000) | AID 743287, 2014 | activation, % at 16.6 µM;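 active = lowest replicate activation of at least 40%, so every replicate reaches that level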;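 note: 0% = median of neutral control wells and 100% = median of IBMX positive control wells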
S100A4 inh HTS = inhibitors of S100A4-myosin IIA peptide binding, primary screen, biochemical, fluorescence polarization, TAMRA-MyoIIA peptide. Protein S100-A4 (Homo sapiens), P26447. inhibition, % at 10.7 µM. actives 0.14% (n = 360,000). AID 652163, 2013;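 active = mean inhibition of at least 70% across replicates, with every replicate also reaching that level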
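System – human S100A4 monomer protein, biochemical binding assay · Buffer or medium – Calcium-containing HEPES buffer, pH 7.2 · Timing – 5 min between mix addition and reading · Also added – TAMRA-labelled myosin IIA heavy-chain peptide probe, 5 nM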
RAD54 inh = inhibitors of human RAD54 branch migration, primary screen, biochemical, fluorescence, single point; DNA repair and recombination protein RAD54-like (Homo sapiens), Q92698; RAD54 Holliday junction branch migration, FAM/BHQ fluorescence; inhibition, % at 10.4 µM; actives 0.14% (n = 360,000); AID 602329, 2012;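 active = mean normalized replicate activity at least 40 and at least half of replicates scoring 40 or more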;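 note: 0% = median of neutral control wells and 100% = median of positive control wells; inhibitors cause a drop in the FAM fluorescence signal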
Target sequence (Q92698 whole entry, looked up): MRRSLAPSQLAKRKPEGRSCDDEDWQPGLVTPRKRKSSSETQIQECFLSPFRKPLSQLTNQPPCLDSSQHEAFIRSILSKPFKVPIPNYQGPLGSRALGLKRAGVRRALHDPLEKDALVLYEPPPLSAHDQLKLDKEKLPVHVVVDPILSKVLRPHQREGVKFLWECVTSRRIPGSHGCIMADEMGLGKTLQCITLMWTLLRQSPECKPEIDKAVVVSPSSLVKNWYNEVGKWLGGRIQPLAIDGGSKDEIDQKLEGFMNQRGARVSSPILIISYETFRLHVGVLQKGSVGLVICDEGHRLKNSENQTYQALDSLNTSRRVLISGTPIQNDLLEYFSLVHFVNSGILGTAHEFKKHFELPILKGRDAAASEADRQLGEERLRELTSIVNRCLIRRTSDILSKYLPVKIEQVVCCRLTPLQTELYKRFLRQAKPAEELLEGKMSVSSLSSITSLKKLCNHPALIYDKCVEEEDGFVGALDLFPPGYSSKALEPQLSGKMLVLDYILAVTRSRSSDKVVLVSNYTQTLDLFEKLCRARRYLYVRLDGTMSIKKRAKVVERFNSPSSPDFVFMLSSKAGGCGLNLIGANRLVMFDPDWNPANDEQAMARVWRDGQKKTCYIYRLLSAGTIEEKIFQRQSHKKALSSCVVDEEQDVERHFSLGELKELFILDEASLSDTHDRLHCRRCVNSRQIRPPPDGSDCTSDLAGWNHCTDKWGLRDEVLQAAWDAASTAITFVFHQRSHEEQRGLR
RAD52 inh = RAD52 DNA annealing inhibitors, primary screen, biochemical, FRET, single point, set 2 | inhibition, % at 18.7 µM | AID 651710, 2012 | actives 0.46% (n = 360,000) | recombinant RAD52 DNA annealing, FRET fluorescence | DNA repair protein RAD52 homolog (Homo sapiens), P43351;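 active = every replicate showing at least 50% inhibition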
MLL AF4-AF9 inh = inhibitors of AF4 peptide binding to AF9, primary screen, biochemical, AlphaScreen, biotin-AF4 peptide, FLAG-AF9, single point; AID 651704, 2012; Protein AF-9 (Homo sapiens), P42568; actives 0.47% (n = 350,000); inhibition, % at 10 µM;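 active = every replicate reaching a set inhibition limit, whatever the replicate mean, cut at about 25% in these data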;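 note: 0% = plate neutral control median and 100% = total signal loss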
An asterisk follows results filed as active; ! = repeats disagree. An excerpt weighted towards active compounds, which were near 1.3% of everything screened.

`CCN1CCCC1CNC(=O)c1cc2c(-c3ccc(Cl)cc3)nn(C)c2s1` (centres undefined) gave RAD54 inh 51.4*.
C=CCc1cccc(/C=N/NC(=O)CCC(=O)Nc2ccc(C)cc2)c1O was read as GSIS activator 225.3* and RAD54 inh 1.8.
CN(C)C(=O)[C@H]1[C@H](CO)[C@H]2Cn3c(ccc(C4=CCCCC4)c3=O)[C@@H]1N2C was read as GSIS activator 8.5, S100A4 inh HTS -4.0, RAD54 inh 4.6, RAD52 inh 63.4* and MLL AF4-AF9 inh 1.5.
Screening C[C@@H]1CN([C@H](C)CO)C(=O)c2cc(-c3ccncc3)cnc2O[C@H]1CN(C)S(=O)(=O)c1ccccc1 returned GSIS activator -7.3, S100A4 inh HTS 6.3, RAD54 inh 4.2, RAD52 inh 3.6 and MLL AF4-AF9 inh -2.4.
C=CCNc1nc(N)c([N+](=O)[O-])c(NCCO)n1 was read as GSIS activator 81.9*, S100A4 inh HTS 0.1 and RAD52 inh -1.5.
Screening Cc1ccc(-c2nn(-c3ccccc3)cc2CO)cc1 returned GSIS activator -2.2, S100A4 inh HTS -1.4, RAD54 inh 0.7, RAD52 inh -7.6 and MLL AF4-AF9 inh 6.2.
COc1ccc(-c2ccc(C3[C@@H]4CN(C(=O)Nc5cccc(F)c5)C[C@H]3N4)cc2)cc1 (some centres undefined) was read as GSIS activator -1.0, S100A4 inh HTS 0.1, RAD52 inh 84.0* and MLL AF4-AF9 inh 8.5.
Screening C[C@H]1CCCCO[C@H](CN(C)S(=O)(=O)c2ccc(F)cc2)[C@@H](C)CN([C@@H](C)CO)C(=O)c2cc(NS(=O)(=O)c3ccccc3)ccc2O1 returned GSIS activator -2.4, S100A4 inh HTS 113.4*, RAD54 inh -13.4, RAD52 inh -20.6 and MLL AF4-AF9 inh 2.3.
Screening CCCC#Cc1cnc2c(c1)C(=O)N([C@H](C)CO)C[C@H](C)[C@@H](CN(C)C(=O)Nc1c(C)noc1C)O2 returned GSIS activator 10.0, S100A4 inh HTS 0.9, RAD54 inh 0.0, RAD52 inh -9.6 and MLL AF4-AF9 inh -1.5.
Screening O=C(/C=C/c1ccc(Br)cc1)c1ccc(NC2=NCCCS2)cc1 returned GSIS activator 0.5, S100A4 inh HTS 7.1, RAD52 inh 51.3* and MLL AF4-AF9 inh -1.8.
CC(=O)N1[C@H](C(=O)NCC2CC2)[C@@H](CO)[C@@H]2Cn3c(ccc(-c4cccc(F)c4)c3=O)[C@@H]21 was read as GSIS activator 7.9, S100A4 inh HTS -4.8, RAD54 inh 0.9, RAD52 inh 10.1 and MLL AF4-AF9 inh -2.1.
Screening COC(=O)c1ccccc1NC(=O)Nc1cc(C)ccn1 returned GSIS activator -0.1, S100A4 inh HTS -11.2, RAD52 inh -9.1 and MLL AF4-AF9 inh 1.8.
Screening CNC[C@@H]1Oc2ccc(NC(=O)C3CC3)cc2C(=O)N([C@@H](C)CO)C[C@H]1C returned GSIS activator 15.3, S100A4 inh HTS 3.1, RAD54 inh 4.5, RAD52 inh -1.3 and MLL AF4-AF9 inh -1.9.
Cc1noc(C)c1NC(=O)N[C@@H]1CC[C@@H](CC(=O)Nc2ccc(-c3ccccc3)cc2)O[C@@H]1CO was read as GSIS activator 5.0, S100A4 inh HTS 13.6, RAD54 inh -6.8, RAD52 inh 3.5 and MLL AF4-AF9 inh -13.5.
`OC[C@@H]1[C@@H](c2ccc(C#CC3CCCC3)cc2)[C@@H]2CN(CCC(F)(F)F)CCCCN12` gave GSIS activator 46.4*, S100A4 inh HTS -30.3, RAD54 inh 7.3, RAD52 inh 22.1 and MLL AF4-AF9 inh 14.6.
CCC[C@H](CN[C@@H](CNC)[C@H](C)CC)NCCc1cc(C(F)(F)F)cc(C(F)(F)F)c1 was read as GSIS activator 24.1, S100A4 inh HTS 2.9, RAD54 inh 21.1, RAD52 inh 8.1 and MLL AF4-AF9 inh -18.0.
For Cc1cc(N(CCO)CCO)ccc1N=Nc1cc(F)ccc1F the results were GSIS activator 20.4, S100A4 inh HTS -3.7, RAD54 inh 2.0, RAD52 inh 1.4 and MLL AF4-AF9 inh 35.2*.
`COc1cccc(C(NC(C)=O)c2ccc3cccnc3c2O)c1` (centres undefined) gave GSIS activator -9.5, S100A4 inh HTS 0.9, RAD54 inh -0.6, RAD52 inh -9.2 and MLL AF4-AF9 inh 26.1*.
For COc1ccc(Nc2ccccc2N)cc1 the results were S100A4 inh HTS -24.4, RAD52 inh -11.0 and MLL AF4-AF9 inh 40.0*.
Screening COc1ccccc1N1CCN(/N=C/C=C\c2ccco2)CC1 returned RAD54 inh 3.3.
For CCCC#Cc1ccc([C@H]2[C@@H](CO)N3CCCCN(CC4CC4)C[C@H]23)cc1 the results were S100A4 inh HTS -7.0, RAD54 inh 3.8, RAD52 inh 52.9* and MLL AF4-AF9 inh 16.1.
C[C@H]1CN([C@@H](C)CO)S(=O)(=O)c2ccc(C#Cc3ccccc3)cc2O[C@@H]1CN(C)C(=O)CN(C)C was read as GSIS activator 48.2*, S100A4 inh HTS 1.9, RAD54 inh -4.3, RAD52 inh 34.6 and MLL AF4-AF9 inh 9.8.
`COc1ccc([N+](=O)[O-])c(S(=O)(=O)c2ccccc2)n1` gave S100A4 inh HTS -4.4, RAD54 inh 5.9, RAD52 inh 13.1 and MLL AF4-AF9 inh -1.9.
Screening CN1C(=O)c2cc(NC(=O)C3CC3)ccc2OC[C@@H]2O[C@H](CC(=O)NCc3ccccc3F)CC[C@@H]21 returned GSIS activator -5.6, S100A4 inh HTS -121.0, RAD52 inh 9.2 and MLL AF4-AF9 inh -11.6.
CCCCCn1c(=N)n(CC(O)COc2ccccc2OC)c2ccccc21 (centres undefined) was read as GSIS activator -22.5, S100A4 inh HTS 5.8, RAD54 inh 3.0, RAD52 inh 12.3 and MLL AF4-AF9 inh 50.0*!.
For Cc1ccc2c(c1)[C@@H]1CN(C)CC[C@@H]1N2S(=O)(=O)c1ccc([N+](=O)[O-])cc1 the results were GSIS activator -10.9, S100A4 inh HTS -4.9, RAD54 inh -5.0, RAD52 inh 3.7 and MLL AF4-AF9 inh 8.8.
COc1cc2c(cc1OC)C1=C(C#N)CC/C(=N\S(=O)(=O)c3ccccc3)N1CC2 was read as GSIS activator 27.1, S100A4 inh HTS -1.5, RAD54 inh -12.6, RAD52 inh -20.6 and MLL AF4-AF9 inh 11.6.
COc1ccc(CNC(=O)C[C@H]2C=C[C@@H](NS(=O)(=O)c3cccc(OC)c3)[C@@H](CO)O2)cc1 was read as GSIS activator 11.3, S100A4 inh HTS -24.9, RAD52 inh -1.7 and MLL AF4-AF9 inh -9.1.
CCOc1ccc(NC(=O)/C(C#N)=C/c2ccc(N3CCCC3)c(C)c2)cc1 was read as GSIS activator 115.2* and RAD54 inh -81.8.
C/C=C/c1ccc(C2[C@@H]3CN(C(=O)Nc4ccc(C(F)(F)F)cc4)C[C@H]2N3)cc1 (some centres undefined) was read as GSIS activator 190.1*!.
CCn1cc(C(=O)NCCCN(C)C)c(=O)c2cc(F)c(N3CCN(C)CC3)cc21 was read as GSIS activator -3.2, S100A4 inh HTS -1.8, RAD54 inh 41.9 and RAD52 inh 3.3.

Assay outcomes (PubChem BioAssay)
